CendR NRP1 mod: alters CendR peptide binding to human NRP-1; AID 602438; FAM-RPARPAR peptide binding to NRP-1, fluorescence polarization; 360,000 tested, 0.85% active; inhibition, % at 25 µM;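 active = inhibition or corrected inhibition above about 18%, plus a signal ratio from 0.5 to 1.5, limit read from the data, passing the limit was not always enough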
Target sequence (O14786 whole entry, looked up): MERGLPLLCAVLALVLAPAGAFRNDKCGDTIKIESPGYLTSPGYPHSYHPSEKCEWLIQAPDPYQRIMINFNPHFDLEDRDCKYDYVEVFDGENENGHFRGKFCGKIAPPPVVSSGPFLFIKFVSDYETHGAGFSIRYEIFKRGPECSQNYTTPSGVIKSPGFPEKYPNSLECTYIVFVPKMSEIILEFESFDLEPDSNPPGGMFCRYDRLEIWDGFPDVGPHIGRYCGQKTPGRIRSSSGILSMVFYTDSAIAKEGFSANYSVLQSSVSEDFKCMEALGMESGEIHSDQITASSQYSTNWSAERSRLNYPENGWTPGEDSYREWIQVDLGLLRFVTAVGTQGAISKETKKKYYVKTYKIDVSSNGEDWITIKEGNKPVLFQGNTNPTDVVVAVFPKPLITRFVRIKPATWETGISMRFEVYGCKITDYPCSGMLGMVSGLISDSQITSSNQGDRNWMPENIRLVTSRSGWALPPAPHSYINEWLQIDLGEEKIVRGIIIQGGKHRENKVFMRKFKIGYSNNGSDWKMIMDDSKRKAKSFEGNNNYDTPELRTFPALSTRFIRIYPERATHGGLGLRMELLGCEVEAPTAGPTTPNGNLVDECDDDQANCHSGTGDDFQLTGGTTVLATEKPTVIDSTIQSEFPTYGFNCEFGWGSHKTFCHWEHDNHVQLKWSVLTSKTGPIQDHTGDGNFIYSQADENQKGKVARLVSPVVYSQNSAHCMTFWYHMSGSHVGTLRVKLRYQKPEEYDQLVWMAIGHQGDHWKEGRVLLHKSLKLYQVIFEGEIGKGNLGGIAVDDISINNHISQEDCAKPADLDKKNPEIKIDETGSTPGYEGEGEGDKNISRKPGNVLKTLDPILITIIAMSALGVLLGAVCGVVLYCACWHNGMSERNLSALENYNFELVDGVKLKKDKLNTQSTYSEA
DAGLB inh: blocks human DAGLB lipase activity | HEK293T DAGLB membrane lysate, EnzChek fluorogenic substrate | AID 504411 | inhibition, % at 5.17 µM | Q8NCG7 | 340,000 tested, 0.059% active; in the data active = inhibition above about 34%;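 note: 0% = enzyme with vehicle and 100% = wells lacking enzyme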
UCH37 inh: human UCH37 deubiquitinating enzyme inhibition; Q9Y5K5; purified proteasome/UCH37, Ub-AMC cleavage fluorescence; inhibition, % (concentration not given with the values); 330,000 tested, 0.33% active;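 active = mean inhibition over replicate wells above about 20%, limit read from the data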;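 note: 0% = compound-free wells with enzyme and 100% = wells lacking proteasome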
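System: Proteasome-associated human UCH37 deubiquitinase; Input: 0.15 nM proteasome in added enzyme buffer; Also added: Ub-AMC substrate from 1 µM stock; Incubation: 30 min compound-proteasome preincubation then 25 min substrate reaction, room temperature; Detection: fluorescence, ex 355 nm, em 460 nm; Read-out: % inhibition of Ub-AMC cleavage fluorescence; Benchmarks: no-proteasome and no-compound wells.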
CTSL1 counter: counter-screen for PFM18AAP inhibitors: inhibitors of F. hepatica cathepsin L1; recombinant F. hepatica cathepsin L1, Z-Leu-Arg-MCA fluorescence; inhibition, % at 5.96 µM; 300,000 tested, 0.49% active;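 active = inhibition above the mean of all tested compounds plus 3 SD, set per screening campaign, cut at about 17% in these data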;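 note: 0% = plate median of test compound wells and 100% = 1 µM Z-Phe-Ala-diazomethylketone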
MT1-MMP act inh: inhibitors of human MT1-MMP activation; P50281; HT1080 RFP-PRO-GFP cells, GFP/RFP ratio fluorescence, overnight; percent of plate control window, DMSO zero; GFP/RFP ratio change, % at 20 µM; 360,000 tested, 0.061% active;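 active = GFP/RFP ratio change of at least 30% with cell ATP level not reduced by more than half and red fluorescence within 50% of control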
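Compound: 20 µM single dose, 1% DMSO / System: HT1080 RFP-PRO-GFP cells / Controls: DMSO and RFP-L50D-GFP cell wells / Read-out basis: GFP/RFP fluorescence ratio / Schedule: overnight compound exposure at 37 °C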
The depositor's hits bear a star. Hits are enriched below; roughly 1.5% of the tested compounds scored in any of these assays.

For Cn1c(=O)c2[nH]c(NCCCN3CCOCC3)nc2n(C)c1=O the results were CendR NRP1 mod 22*, DAGLB inh -2, UCH37 inh 0, CTSL1 counter 4 and MT1-MMP act inh 1.
For CCn1c(=S)sc2c(=O)n(CC(=O)Nc3cccc(Cl)c3)c(C)nc21 the results were CendR NRP1 mod -4, DAGLB inh 0, UCH37 inh 2, CTSL1 counter 0 and MT1-MMP act inh 3.
Screening CN(C)c1ncnc2c1ncn2C1CCCO1 (stereo not drawn) returned CendR NRP1 mod 26*, DAGLB inh -1, UCH37 inh 1 and MT1-MMP act inh 0.
`COc1cccc2c(=O)c3cccc(N)c3[nH]c12` gave CendR NRP1 mod 33*, DAGLB inh 14, UCH37 inh -1, CTSL1 counter -1 and MT1-MMP act inh -6.
`Cc1ccc(N2C(=O)NC(NS(=O)(=O)c3ccc(C)cc3)(C(F)(F)F)C2=O)cc1` (stereo not drawn) gave CendR NRP1 mod 9, DAGLB inh -2, UCH37 inh 1, CTSL1 counter -2 and MT1-MMP act inh 2.
Screening CCCN(c1ccc(OCC)cc1)S(=O)(=O)c1ccc2c(c1)CCN2C(=O)CCC(=O)O returned CendR NRP1 mod 3, DAGLB inh 0, UCH37 inh 1, CTSL1 counter 0 and MT1-MMP act inh 0.
For Cc1ccc(C2=N/C(=C\c3c(C)nn(-c4ccccc4)c3N3CCCC3)C(=O)O2)cc1 the results were CendR NRP1 mod -12, DAGLB inh -3, UCH37 inh 3, CTSL1 counter 55* and MT1-MMP act inh 0.
Screening CCCn1c(=N)n(CC(=O)c2ccc(Cl)cc2)c2ccccc21 returned CendR NRP1 mod 7, DAGLB inh 0, UCH37 inh 3, CTSL1 counter 0 and MT1-MMP act inh -2.
For O=S1(=O)CCOCCN1Cc1ccccc1 the results were CendR NRP1 mod 15, DAGLB inh 1, UCH37 inh 1, CTSL1 counter -3 and MT1-MMP act inh 0.
`O=C(Nc1ccccc1-c1ccccc1)c1ccccc1` gave CendR NRP1 mod 5, DAGLB inh -2, UCH37 inh -2, CTSL1 counter 3 and MT1-MMP act inh -1.
`O=C(CC(c1ccccc1)C1CCCCC1=O)c1ccco1` (stereo not drawn) gave CendR NRP1 mod 8, DAGLB inh -4, UCH37 inh 2, CTSL1 counter 4 and MT1-MMP act inh 3.
CCN(CCO)c1ncnc2c1sc1nc(C(C)C)c3c(c12)CC(C)(C)OC3 was read as CendR NRP1 mod 1, DAGLB inh 0, UCH37 inh -53, CTSL1 counter 2 and MT1-MMP act inh -4.
Cn1c(=O)c(=O)n(C)c2cc(S(=O)(=O)CCC(=O)Nc3ccc(C(F)(F)F)cc3)ccc21 was read as CendR NRP1 mod 6, DAGLB inh 1, UCH37 inh 3, CTSL1 counter 17* and MT1-MMP act inh 3.
CC1(C)S[C@@H]2[C@H](NC(=O)COc3ccccc3)C(=O)N2C1C(=O)OCC1CCCCC1 (stereo partly drawn) was read as CendR NRP1 mod 25*, DAGLB inh -8, UCH37 inh -1, CTSL1 counter 1 and MT1-MMP act inh 1.
For Cc1cc(C)n(CCC(=O)N/N=C/c2c(O)ccc3ccccc23)n1 the results were CendR NRP1 mod 34*, DAGLB inh 7, CTSL1 counter 0 and MT1-MMP act inh -6.
For NC(=O)C1CCN(c2ccc3c(c2)S(=O)(=O)c2ccccc2C3=O)CC1 the results were CendR NRP1 mod -9, DAGLB inh -1, UCH37 inh 2, CTSL1 counter -1 and MT1-MMP act inh -72.
Cc1c(CC(=O)N2CCN(C(=O)C3COc4ccccc4O3)CC2)c(=O)oc2cc(O)ccc12 (stereo not drawn) was read as CendR NRP1 mod 72*, DAGLB inh 1, UCH37 inh inactive, CTSL1 counter 4 and MT1-MMP act inh 1.
`C=CCN(CC(=NO)c1sc(C(=O)OCC)nc1C)c1cccc(Br)c1` gave UCH37 inh 5.
Screening Cc1ccccc1-n1ncc2c1CC(C)(C)CC2NC(=O)c1ccncc1 (stereo not drawn) returned CendR NRP1 mod 44*, DAGLB inh 1, UCH37 inh 1, CTSL1 counter 2 and MT1-MMP act inh -1.
`Cn1c(=O)c2[nH]c(CCCc3ccc([N+](=O)[O-])cc3)nc2n(C)c1=O` gave CendR NRP1 mod 30*, DAGLB inh 5 and MT1-MMP act inh -4.
Screening COc1ccc(C(=O)NCCn2cc(SCC(=O)Nc3nnc(C)s3)c3ccccc32)cc1 returned CendR NRP1 mod 24*, DAGLB inh 1, UCH37 inh 2, CTSL1 counter 0 and MT1-MMP act inh -2.
`COc1ccc([C@H]2[C@H]3C=CC[C@@H](C)[C@@H]3C(=O)N2Cc2ccccc2)cc1Cl` gave CendR NRP1 mod 28*, DAGLB inh -4, UCH37 inh 2, CTSL1 counter 2 and MT1-MMP act inh -11.
`COc1ccc(NC(=O)c2cccc(F)c2)cc1Cl` gave CendR NRP1 mod -7, DAGLB inh -3, UCH37 inh -2, CTSL1 counter 10 and MT1-MMP act inh 2.
For Cc1ccc(C)n1-c1ccc(C(=O)NN)s1 the results were CendR NRP1 mod 0, DAGLB inh 1, UCH37 inh 5, CTSL1 counter 21* and MT1-MMP act inh 4.
For CCC1CCCCN1CCCNC(=O)C1CCCN(S(=O)(=O)N2CC(C)CC(C)C2)C1 (stereo not drawn) the results were CendR NRP1 mod 27*, DAGLB inh -2, UCH37 inh 2, CTSL1 counter 0 and MT1-MMP act inh -3.
For CC(C)C(NC=C1C(=O)OC(C)(C)OC1=O)C(=O)O (stereo not drawn) the results were CendR NRP1 mod -3, DAGLB inh -2, UCH37 inh 0, CTSL1 counter 0 and MT1-MMP act inh 4.
`Cc1ccc(-n2c(C)cc(C=NNC(=O)CN(c3ccc(C)cc3C)S(C)(=O)=O)c2C)cc1` gave UCH37 inh 3.
Cc1cc(C(=O)NN=Cc2ccc(N3CCOCC3)cc2)c(C)o1 was read as UCH37 inh -132.
Screening CC1(c2ccccc2)CC(C)(C)n2c(O)c(C3=NC(=S)NC3=O)c3cccc1c32 (stereo not drawn) returned CendR NRP1 mod 26*, DAGLB inh 10, UCH37 inh 9, CTSL1 counter 1 and MT1-MMP act inh 0.
Screening COc1ccc([C@H]2CC(=O)C=C(c3ccccc3C(F)(F)F)C2)cc1 returned CendR NRP1 mod 29*, DAGLB inh -9, UCH37 inh 0 and MT1-MMP act inh 1.
For Cc1cccc(N(CC(=O)NCc2ccc(F)cc2)C(=O)c2csnn2)c1C the results were CendR NRP1 mod 20*, DAGLB inh 2, UCH37 inh 3, CTSL1 counter 2 and MT1-MMP act inh 4.
`COc1ccc(NC(=S)Nn2cnnc2)c(OC)c1` gave CendR NRP1 mod 44*, DAGLB inh 2 and MT1-MMP act inh 8.
Cc1c(CCC(=O)O)c(=O)oc2cc(OCc3ccccc3F)ccc12 was read as CendR NRP1 mod 3, DAGLB inh 0, UCH37 inh -433, CTSL1 counter -2 and MT1-MMP act inh 0.
CC(NC(=O)COc1ccccc1)C(=O)NCc1ccc(S(N)(=O)=O)cc1 (stereo not drawn) was read as CendR NRP1 mod -10, DAGLB inh -1, UCH37 inh -1 and MT1-MMP act inh 2.
